Source: ChEMBL document CHEMBL1137676, “Nitroimidazolyl-1,3,4-thiadiazole-based anti-leishmanial agents: synthesis and in vitro biological evaluation” (Eur J Med Chem, 2009)
Activity calls are given as the source filed them. No cut-off for these calls is given here.

Columns and labels:
Leishmania major [1] = test: Antileishmanial activity against promastigote form of Leishmania major MRHO/IR/75/ER after 24 hrs by MTT assay; assay type: functional, organism-based
Procedure, shortened: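 Early-log promastigotes (2 × 10⁶/mL) were incubated with serial drug dilutions for 24 h at 25 °C in phenol red-free RPMI 1640 with 10% FBS, 2 mM glutamine and antibiotics, pH ~7.2. MTT at 0.5 mg/mL was added for 4 h at 37 °C, formazan was dissolved in DMSO and read at 492 nm. Controls received medium plus DMSO. IC₅₀ came from linear regression over ≥2 independent triplicate experiments, given as mean ± SD.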

[2] = Cytotoxicity against mouse peritoneal macrophages assessed as cell viability after 24 hrs by MTT assay; assay type: cell-based; set-up: concentration or dose not given beside the values; settings: peritoneal macrophage cell
Procedure, shortened: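 Mouse peritoneal macrophages were plated at 2 × 10⁵ cells/well. After adherence, the medium was replaced with compound-containing medium for 24 h at 37 °C, 5% CO₂, with medium-plus-DMSO controls. Viability was read by MTT colorimetric assay.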

Leishmania major [3] = test: Antileishmanial activity against amastigote form of Leishmania major MRHO/IR/75/ER in mouse peritoneal macrophages assessed as decrease in macrophage infectivity after 24 hrs; assay type: functional, organism-based
Procedure, shortened: (§1)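 Mouse peritoneal macrophages were seeded on glass coverslips at 1 × 10⁶ per well, and non-adherent cells were washed off after 1 h. Stationary-phase promastigotes were added at 3 per macrophage for 2 h at 37 °C in CO₂, then unbound parasites were washed away. Cells got drug-containing medium for 24 h and were then methanol-fixed and Giemsa-stained, counting 60 cells per well. Infectivity index = % infected macrophages × mean amastigotes per infected cell. Two sets of experiments were run.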

Leishmania major [4] = test: Antileishmanial activity against amastigote form of Leishmania major MRHO/IR/75/ER in mouse peritoneal macrophages assessed as decrease in infectivity index after 24 hrs; assay type: functional, organism-based; procedure, shortened: as §1
Leishmania major [5] = test: Antileishmanial activity against amastigote form of Leishmania major MRHO/IR/75/ER in mouse peritoneal macrophages assessed as decrease in number of amastigotes per macrophage after 24 hrs; assay type: functional, organism-based; procedure, shortened: as §1
[6] = Leishmania major, MRHO/IR/75/ER, 24 h

Row | Compound | IC50 (Leishmania major [1]; [6]) [µM] | Activity [2] | Activity (Leishmania major [3]) | Activity (Leishmania major [4]) | Activity (Leishmania major [5]) | IC50 (Leishmania major [1]) [µM]
1 | Cn1c([N+](=O)[O-])cnc1-c1nnc(N2CCN(C(=O)c3cccs3)CC2)s1 | 25.6 | Non-toxic | – | – | – | –
2 | Cn1c([N+](=O)[O-])cnc1-c1nnc(N2CCN(C(=O)c3ccc(Cl)cc3)CC2)s1 | 42.9 | Non-toxic | – | – | – | –
3 | Cn1c([N+](=O)[O-])cnc1-c1nnc(N2CCN(C(=O)c3ccccc3)CC2)s1 | 10.4 | Non-toxic | Active | Active | Active | –
4 | Cn1c([N+](=O)[O-])cnc1-c1nnc(N2CCN(C(=O)c3cccc(Cl)c3)CC2)s1 | 17.9 | Non-toxic | – | – | – | –
5 | Cn1c([N+](=O)[O-])cnc1-c1nnc(N2CCN(C(=O)c3ccccc3Cl)CC2)s1 | 20.3 | Non-toxic | – | – | – | –
6 | Cn1c([N+](=O)[O-])cnc1-c1nnc(N2CCN(C(=O)c3ccc(Cl)s3)CC2)s1 | 9.35 | Non-toxic | Active | Active | Active | –
7 | MEGLUMINE ANTIMONATE | – | 40% | – | – | – | 82
8 | Cn1c([N+](=O)[O-])cnc1-c1nnc(N2CCN(C(=O)c3ccc(Br)s3)CC2)s1 | 16 | Non-toxic | – | – | – | –
